Source: PubChem
TRPN1 ag: zebrafish TRPN1 channel agonists, primary screen, cell-based, HEK293, calcium fluorescence; transient receptor potential cation channel N1 (TRPN1/NompC), Danio rerio; HEK293 zebrafish TRPN1-YFP, Fluo-8 calcium fluorescence; 100% = response to 87 µM carbachol; activation, % at 3 µM; 0.18% of 220,000 active; AID 1424, 2008;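 active = activation above its plate's cutoff, the mean activation of test wells on that plate plus 3 SD, cut at about 19% in these data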;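 note: 0% = DMSO alone and 100% = 87 µM carbachol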
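Assay system: Zebrafish TRPN1-YFP in HEK293 cells | Incubation: Dye loading 1 h at 37 °C, then 30 min room temperature | Measured by: Kinetic Fluo-8 fluorescence, ex 470-495, em 515-575 nm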
Biofilm kill mix: clotrimazole potentiators killing C. albicans biofilm, primary screen, 4-compound mixtures; C. albicans biofilm persisters + clotrimazole, fluorescence viability; primary screen in compound mixtures of four per well; inhibition, % at 7.6 µM; 0.02% of 120,000 active;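 active = inhibition above 30.3% in the primary screen of four-compound pools, then above 30% when the compound was retested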;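 note: compounds exposed to preformed 24 h biofilms for 48 h; 0% = untreated biofilm control and 100% = clotrimazole plus chlorhexidine kill blank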
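System: C. albicans CAF4-2 wild-type biofilms; Medium: RPMI/MOPS medium, pH 7.0; Reagent: Clotrimazole, 50 µg/mL; Times: biofilm formation 24 h, compound exposure 48 h, 37 °C; Detection: 2-h Alamar Blue fluorescence, 535/590 nm excitation/emission; Evaluation: percent inhibition of biofilm viability.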
ABCB1 inh: ABCB1 efflux pump inhibitors, primary screen, cell-based, multiplex, flow cytometry, ABCG2 counter-screen. ATP-dependent translocase ABCB1 (Homo sapiens), P08183. CCRF-Adr cells, JC-1 efflux. inhibition, % at 6.6 µM. 0.067% of 190,000 active. AID 1326, 2008; in the data active = inhibition above about 40%;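 note: 0% = vehicle and 100% = reference inhibitor; higher value means more JC-1 retained so stronger ABCB1 efflux block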
ABCG2 block: ABCG2 efflux pump inhibitors, primary screen, multiplex with ABCB1, IgMXP3 cells, flow cytometry | inhibition, % at 6.6 µM | Broad substrate specificity ATP-binding cassette transporter ABCG2 (Homo sapiens), Q9UNQ0 | 0.1% of 190,000 active | JC-1 efflux;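 active = inhibition above 80%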;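 note: 0% = DMSO and 100% = nicardipine control wells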
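Incubation: cells with compound and JC-1, 10 min at 25 °C, rotating, no wash / Test system: IgMXP3 (ABCG2) plus far-red-tagged CCRF-Adr (ABCB1) cells / Compound dosing: one concentration, 6.6 µM final / Also added: JC-1 fluorescent substrate / Evaluation: efflux inhibition in percent versus controls / Detection: flow cytometry, 530 nm JC-1 signal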
ROMK mod: ROMK potassium channel modulators, primary screen, cell-based, thallium flux, MLSMR library. B-score at 10 µM. 2% of 130,000 active. Tet-inducible ROMK, thallium flux fluorescence; actives lie on both sides. AID 1918, 2009;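 active = signal ratio slope over the read window, or its plate-corrected B-score, at least 3 SD from the plate mean, either direction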;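 note: B-score of the F/F0 ratio slope over 7 to 12 s after thallium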
TRPML3 agonist: human TRPML3 channel agonists, primary screen, cell-based, HEK293 TRPML3-YFP, Fluo-8 calcium fluorescence, 3 µM; Mucolipin-3 (Homo sapiens), Q8TDD5; 100% = the carbachol control signal; activation, % at 3 µM; 0.29% of 220,000 active; AID 1448, 2008;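 active = activation above its plate's cutoff, the mean activation of the plate's test wells plus 3 SD, cut at about 12% in these data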;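 note: 0% = DMSO only wells and 100% = carbachol wells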
Target sequence (Q8TDD5 whole entry, looked up): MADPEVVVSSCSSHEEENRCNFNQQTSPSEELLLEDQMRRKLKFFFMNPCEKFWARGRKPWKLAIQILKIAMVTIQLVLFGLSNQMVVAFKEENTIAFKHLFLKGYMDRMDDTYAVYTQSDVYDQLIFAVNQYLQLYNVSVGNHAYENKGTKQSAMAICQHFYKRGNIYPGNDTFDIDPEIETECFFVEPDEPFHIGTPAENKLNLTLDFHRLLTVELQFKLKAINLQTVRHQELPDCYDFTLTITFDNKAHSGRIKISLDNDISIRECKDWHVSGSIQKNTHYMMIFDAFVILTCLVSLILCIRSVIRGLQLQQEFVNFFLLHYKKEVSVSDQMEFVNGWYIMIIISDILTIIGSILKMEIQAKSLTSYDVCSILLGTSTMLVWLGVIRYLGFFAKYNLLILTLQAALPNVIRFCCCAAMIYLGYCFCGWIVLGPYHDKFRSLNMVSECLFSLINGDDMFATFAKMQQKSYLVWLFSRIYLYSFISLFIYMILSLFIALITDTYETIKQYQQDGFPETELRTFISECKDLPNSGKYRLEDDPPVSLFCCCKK
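Material: TRPML3-YFP stable HEK293 cells | Dosing: One concentration, 3 µM nominal, 0.3% DMSO | Timing: 125 s total fluorescence read per well | Technique: Fluo-8 calcium dye fluorescence, ex 470-495, em 515-575 nm | Measure: Percent activation from peak-to-basal fluorescence ratio, scaled between DMSO and carbachol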
TRPN1 counter: zebrafish TRPN1 channel agonists, counter-screen for TRPML3 agonist project, cell-based, HEK293 TRPN1-YFP, Fluo-8 calcium; 10% of 310 active; shares compounds with TRPML3 agonist; AID 1525, 2009; Fluo-8 calcium fluorescence; scaled: carbachol wells 100%, DMSO wells 0%; activation, % at 3 µM;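 active = mean activation over replicates above a set limit taken from the earlier TRPN1 channel primary screen, cut at about 19% in these data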;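 note: 100% = carbachol and 0% = 0.3% DMSO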
TRPML3 confirm: human TRPML3 channel agonists, confirmation, cell-based, HEK293 TRPML3-YFP, Fluo-8 calcium, triplicate; shares compounds with TRPML3 agonist; 80% of 310 active; activation, % at 3 µM; Fluo-8 calcium fluorescence; 100% set by carbachol, 0% by DMSO; AID 1526, 2009;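 active = activation above a set limit derived from the earlier primary screen, cut at about 12% in these data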
* marks the source's active call; other numbers are inactive results; / = not tested or not shown. This excerpt belongs to a sample that is enriched for hits.

SMILES	TRPN1 ag	Biofilm kill mix	ABCB1 inh	ABCG2 block	ROMK mod	TRPML3 agonist	TRPN1 counter	TRPML3 confirm
Cc1nccn1CC(=O)N/N=C/c1cccs1	1	10	/	/	-0.037	1	/	/
CN(C1CCCCC1)S(=O)(=O)c1cccc(C(=O)OCC(=O)NC2CCCc3ccccc32)c1 (centres undefined)	4	7	2	4	-2.3	70*	4	61*
Cc1cc(C)nc(/N=C(\N)Nc2ccc(-c3ccccc3)cc2)n1	16	24	0	0	-1.7	15*	21*	11
Cc1ccc(Cn2cccc2/C=C2/C(=N)N3C=CSC3=NC2=O)cc1	2	18	4	-1	0.026	1	/	/
COC(=O)CCc1c(C)c(C(=O)c2ccc(F)cc2)c2ccccn12	-1	13	0	3	-0.15	0	/	/
Cc1ccc(S(=O)(=O)N2CCC(C)CC2)c([N+](=O)[O-])c1	-1	15	1	12	-0.32	48*	-1	60*
O=C(Nc1c(S(=O)(=O)c2ccc(Cl)cc2)csc1Br)c1ccccc1Cl	-2	23	/	/	/	33*	-2	44*
O=C(C1Cc2ccccc2CN1S(=O)(=O)c1ccc(F)cc1)N1CCCCC1 (centres undefined)	1	/	0	3	/	64*	4	127*
CC1CCN(S(=O)(=O)c2ccc(Br)s2)CC1	-1	/	0	-2	/	20*	-2	19*
Cc1ccc(S(=O)(=O)N(C)c2ccc(C)c([N+](=O)[O-])c2)cc1	-2	14	2	24	-0.55	69*	-1	72*
O=C(Cc1ccc(Cl)c(Cl)c1)Nc1ccccc1N1CCOCC1	0	6	1	1	-0.25	51*	1	67*
COc1cc(SSc2cc(OC)cc([N+](=O)[O-])c2N)c(N)c([N+](=O)[O-])c1	1	14	/	/	0.91	0	/	/
Cc1c(/C(O)=C2/C(=O)C(=O)N(CCN(C)C)C2c2ccc(C(C)C)cc2)cnn1-c1ccccc1 (centres undefined)	0	26	/	/	/	1	/	/
CC(C)C(=O)N1CCN(c2nc(-c3ccccc3)c3c(c2C#N)CCCC3)CC1	-3	/	3	3	0.12	-1	/	/
CCc1c(C)sc(NC(=O)/C=C/C(=O)O)c1C(N)=O	1	28	1	2	0.66	1	/	/
COc1cccc(CN(Cc2ccco2)C(c2ccc(F)cc2)c2nnnn2C(C)(C)C)c1 (centres undefined)	0	/	1	5	/	25*	6	26*
CCN(CC)c1ccc(NC(=O)COc2ccc(N(C)S(=O)(=O)c3cccs3)cc2)cc1	-1	14	2	11	0.93	14*	1	28*
C[N+](C)(C)C/C=C1/COCO1	8	/	0	2	0.21	52*	14	40*
CC1CCN(S(=O)(=O)c2ccc3ccccc3c2)CC1	0	/	0	0	-0.83	22*	0	43*
COc1ccc(/C=N\NC(=S)SCN2C(=O)C3CCC(C)(C2=O)C3(C)C)cc1 (centres undefined)	-1	7	0	0	/	39*	0	0
CC(NCc1ccc(N(C)C)cc1)C1CC2CCC1C2 (centres undefined)	0	/	1	1	-1.8	1	/	/
O=c1nccc(Nc2ccccc2)[nH]1	1	17	/	/	/	1	/	/
O=C1c2ccccc2C(=O)N1CCCCN(C(=O)c1ccc(Cl)s1)c1ccc(Cl)cc1	-1	18	12	0	-0.51	0	/	/
CN(C)c1ccc(/C=N\NC(=S)SCN2C(=O)C3CCC(C)(C2=O)C3(C)C)cc1 (centres undefined)	0	13	0	0	-0.48	16*	0	0
O=C(c1ccccc1)c1ccc(OCCO)cc1	0	5	0	0	1.4	1	/	/
SMILES	TRPN1 ag	Biofilm kill mix	ABCB1 inh	ABCG2 block	ROMK mod	TRPML3 agonist	TRPN1 counter	TRPML3 confirm
COc1cc(/C=C/CN2CCN(Cc3ccc(C)o3)C(CCO)C2)ccc1O (centres undefined)	0	16	0	0	-0.2	0	/	/
CC(OCCN1CCCC1)(c1ccc(F)cc1)c1ccc(F)cc1	0	17	0	1	-1.2	1	/	/
COc1cccc(C(c2nnnn2CC2CCCO2)N2CCN(C(=O)c3ccco3)CC2)c1OC (centres undefined)	0	19	0	4	0.78	1	/	/
COc1cc(C(=O)N2CCC(n3c(C)nc4cc(F)ccc43)CC2)cc(OC)c1OC	0	20	1	5	/	0	/	/
CC(Sc1nnc(-c2ccc(Cl)cc2)n1C)C(N)=O (centres undefined)	0	/	1	12	/	0	/	/
Cc1onc(-c2ccccc2Cl)c1C(=O)Nc1cccc(-c2nc3ncccn3c2C)c1	5	/	-3	-5	/	12*	8	13*
O=C(C1Cc2ccccc2CN1S(=O)(=O)c1cccs1)N1CCCCC1 (centres undefined)	-1	/	1	3	/	15*	0	52*
O=c1c(Cl)c(Cl)cnn1Cc1nnc(-c2ccccc2Br)o1	7	5	1	14	-0.2	18*	15	37*
CCN(CC)C(=S)SCC(=O)NC12CC3CC(CC(C3)C1)C2	0	6	1	15	0.069	12*	0	28*
COc1ccc(-c2ncncc2-c2csc(C)n2)c(O)c1OC	1	/	0	2	1.4	0	/	/
